Experimental findings from ChEMBL document CHEMBL6120953, “Targeting Plasmodium falciparum IspD in the Methyl-d-erythritol Phosphate Pathway: Urea-Based Compounds with Nanomolar Potency on Target and Low-Micromolar Whole-Cell Activity” (J Med Chem, 2024) are described below.

Test [1] concerns Plasmodium falciparum. As to the kind of experiment: Uncompetitive inhibition of Plasmodium falciparum IspD at 19.5 to 625 uM in presence of MEP by lineweaver-burk plot analysis. The settings on record: dose 19.5-625 µM. The gist of the method: (§1)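 LC-MS IspD assay without coupling enzymes: 0.1 μM PfIspD, 2.0 mM MgCl2 in 100 mM Tris-HCl pH 7.6, 1 mM DTT, preincubated with inhibitor 10 min at 37 °C. One substrate varied 0–500 μM with the other at 500 μM; 40 min at 37 °C, heat-stopped at 95 °C. CDP-ME product quantified by HILIC LC-MS/MS with internal standard; Lineweaver–Burk plots.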

Test [2] deals with Plasmodium falciparum. As to the kind of experiment: Non-competitive inhibition of Plasmodium falciparum IspD at 19.5 to 625 uM in presence of CTP by lineweaver-burk plot analysis. The settings on record: dose 19.5-625 µM. The method in brief:
as §1

Calls of active or inactive are those of the source. No cut-off for these calls is given here.

With `N#Cc1ccc(NC(=O)Nc2cccc(S(=O)(=O)N3CCCC3)c2)cc1`, the inhibition entry in the test on Plasmodium falciparum [1] and in the test on Plasmodium falciparum [2] was “Active” each time.
